# Screens deposited in PubChem by The Scripps Research Institute Molecular Screening Center.
# ADAM17 inh – inhibits human ADAM17; P78536; recombinant ADAM17, EDANS/DABCYL FRET peptide cleavage; inhibition, % at 6.95 µM; hit rate 0.83% among 370,000; AID 720648;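 active = inhibition above the mean of compounds lying between control limits plus 3 SD, set per campaign, cut at about 8.5% in these data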;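 note: 0% = DMSO-only wells as the low control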
# PLC-beta3 inh – inhibitors of human phospholipase C beta3; hit rate 0.18% among 370,000; inhibition, % at 12.2 µM; Q01970; AID 720704; Purified PLC-beta3, fluorogenic substrate, fluorescence; in the data active = inhibition above about 11%;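 note: 0% = median of compound wells on plate and 100% = full blocker control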
# Tn7 DDE FP – DD(E)-Tn7 binding inhibition, primary FP screen; P02675; FP displacement of FITC-Tn7 peptide from fibrin DD(E); 0% = median of compound wells per plate; inhibition, % at 8.3 µM; hit rate 0.13% among 370,000; AID 720508;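 active = inhibition above the mean of compounds falling within the control limits plus 3 SD of them, cut at about 14% in these data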;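 note: 0% = plate median of compound wells and 100% = 10 µM Aha-Tn7 peptide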
# Target sequence (P02675 whole entry, looked up): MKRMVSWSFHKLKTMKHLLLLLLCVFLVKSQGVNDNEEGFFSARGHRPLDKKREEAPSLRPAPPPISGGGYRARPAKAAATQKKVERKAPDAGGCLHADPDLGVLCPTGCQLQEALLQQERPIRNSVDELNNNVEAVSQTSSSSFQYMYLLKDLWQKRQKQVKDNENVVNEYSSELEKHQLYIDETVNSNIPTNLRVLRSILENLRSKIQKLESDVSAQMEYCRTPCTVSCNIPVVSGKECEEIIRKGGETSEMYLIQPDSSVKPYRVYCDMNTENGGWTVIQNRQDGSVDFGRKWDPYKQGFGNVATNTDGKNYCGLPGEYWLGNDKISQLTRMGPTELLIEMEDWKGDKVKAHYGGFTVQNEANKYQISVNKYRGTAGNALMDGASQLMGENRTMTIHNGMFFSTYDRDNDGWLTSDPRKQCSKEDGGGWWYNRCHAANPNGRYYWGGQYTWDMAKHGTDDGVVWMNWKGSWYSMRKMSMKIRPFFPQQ
#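 Test system: human clot-derived fibrin DD(E) complex / Quantity: 2 µM final DD(E) protein / Incubation: 10 min plus 3 h, room temperature / Measured by: fluorescence polarization / Benchmarks: high control of 10 µM Aha-Tn7 peptide / Replicates: singlicate testing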
# DDE Tn6 FP inh – disrupts Tn6 cyclic peptide binding to fibrin D-Dimer-E complex; Fibrin DD(E) TRITC-Tn6 fluorescence polarization displacement; inhibition, % at 8.3 µM; hit rate 0.21% among 370,000;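 active = inhibition above a per-campaign cutoff: mean of compounds within control limits plus 3 SD, cut at about 15% in these data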;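 note: 0% = median of all compound wells on the plate and 100% = blocking peptide control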
# ADAM10 inh – inhibitors of human ADAM10. recombinant ADAM10, EDANS/DABCYL FRET peptide cleavage, 3 h. inhibition, % at 7 µM. hit rate 0.62% among 370,000;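 active = inhibition above a per-campaign cutoff equal to the mean of compounds falling between control-based bounds plus 3 SD, cut at about 20% in these data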;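 note: 0% = DMSO wells while the 100% control is not disclosed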
# PLC-gamma1 inh – blocks human PLC-gamma1 enzyme activity | P19174 | purified PLC-gamma1, fluorogenic substrate, fluorescence | inhibition, % at 12.2 µM | hit rate 0.84% among 370,000; in the data active = inhibition above about 9.5%
# ADAM10 confirm – human ADAM10 inhibition, confirmation. shares compounds with ADAM10 inh. ADAM10 QFRET peptide cleavage, EDANS fluorescence. inhibition, % at 6.95 µM. hit rate 1% among 2,100. AID 743208;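 active = inhibition above about 20% chosen separately for each screening run, limit read from the data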;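 note: 0% = DMSO wells and 100% = marimastat wells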
# ADAM17 ctr – inhibits human ADAM17 in ADAM10 exosite counter-screen; shares compounds with ADAM10 inh; ADAM17 QFRET peptide cleavage, EDANS fluorescence; inhibition, % at 6.95 µM; hit rate 0.5% among 2,100; AID 743214;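 active = mean triplicate inhibition above the solvent-only control wells' mean plus 3 SD, cut at about 12% in these data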;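 note: 0% = DMSO wells and 100% = marimastat wells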
# Active calls of the source: *; x = not tested or not shown. Compounds with a hit are over-represented: about 2.3% of the library has one in this group of screens.
SMILES,ADAM17 inh,PLC-beta3 inh,Tn7 DDE FP,DDE Tn6 FP inh,ADAM10 inh,PLC-gamma1 inh,ADAM10 confirm,ADAM17 ctr
O=C(N/C=N/OCc1ccc(Cl)cc1Cl)NOCc1ncc(C(F)(F)F)cc1Cl,11*,-1,-12,0,20*,4,11,3
CC(C)C[C@@H](CO)N1CCNCCC1=O,-4,0,-2,3,3,-3,x,x
Cc1cc(C)cc(-n2c(SCC(=O)Nc3cccc(S(=O)(=O)NC4=NCCCCC4)c3)nc3ccccc3c2=O)c1,6,0,-5,14,26*,0,4,1
Cc1cc(C)c(C(=O)OCC(=O)Nc2cccc(S(=O)(=O)N3CCCCC3)c2)c(C)c1,13*,0,-11,-4,28*,1,8,4
C[C@@]12C(=O)Nc3cc(F)c(F)cc3C(=O)N1[C@H]1c3ccccc3OC[C@@H]1[C@@H]2c1ccccc1,10*,1,-2,-6,21*,1,7,4
Cc1nn(CCC(=O)NNC(=O)Nc2ccc(F)cc2)c(C)c1[N+](=O)[O-],0,2,3,2,-2,1,x,x
CN(CC(=O)Nc1cc(Cl)cc(Cl)c1)Cc1cccs1,1,0,-6,4,22*,8,7,2
Cc1ccc(NC(=O)c2ccc(CSc3nccc(C)n3)cc2)cc1,-2,1,-1,0,22*,-2,3,0
Cc1cc(N2CCOCC2)ccc1/C=C\[N+](=O)[O-],5,5,-2,6,20*,6,1,0
C[C@H](CCCCC1(C)OCCO1)CCC(=O)N(c1ccccc1)c1ccccc1,1,0,0,5,4,1,x,x
CCOC(=O)[C@H]1[C@H]2COc3ccc(Cl)cc3[C@@H]2N2C(=O)c3cc(Br)ccc3NC(=O)[C@@]12C,6,4,-7,-12,23*,-2,5,1
CCOC(=O)C1(C)C=C(Nc2ccc(OC)cc2)C(=O)N1c1ccc(OC)cc1 (centres undefined),3,-1,5,3,5,-1,x,x
O=S(=O)(c1ccc(OC(F)(F)F)cc1)N1CCC(O)(c2cccc(C(F)(F)F)c2)CC1,7,-12,-4,-2,21*,4,5,1
NC(=O)c1ccsc1NC(=O)CS(=O)(=O)c1ccccc1,-1,3,-2,-6,84*,1,0,0
CN(CCc1ccccc1)C(=O)c1ccc2c(c1)ncn2C1CCCCC1,2,-2,-7,-1,-10,2,x,x
Cc1ccc(C(=O)NNC(=S)NC(=O)c2ccccc2)cc1,5,2,-5,-7,24*,7,1,1
O=C(Nc1ccc(Cl)cc1)Nc1ccccc1NS(=O)(=O)c1cccs1,8,6,-1,-6,23*,9,4,1
COc1ccc2c(c1)C[C@]1(C)c3ccccc3C(=O)N(Cc3ccccc3)[C@H]21,5,2,-6,-2,26*,3,3,1
O=S(=O)(Nc1nc2ccccc2s1)c1ccc(Cl)s1,-1,-5,4,-5,3,-3,x,x
Cc1c(Cl)cccc1NC(=O)CNC(=O)Cc1c[nH]c2ccccc12,0,-7,-10,-5,33*,-4,3,0
COC(C(=O)Nc1ccc(S(=O)(=O)Nc2cccc3ccccc23)cc1)c1ccccc1 (centres undefined),8,-1,-4,-1,21*,-3,5,2
N#CC1=C(N)Oc2cc(N)ccc2C1c1ccsc1 (centres undefined),-2,-7,7,8,-2,-5,x,x
Cc1csc(NC(=O)c2ccc(COc3cccc(F)c3)o2)n1,-7,-24,-7,5,-13,-8,x,x
COC(=O)c1sccc1NC(=O)CN(C)NS(=O)(=O)c1ccc(Cl)cc1,0,1,-11,1,0,3,x,x
O=[N+]([O-])c1cccc(/C=N/n2cnnc2)c1,1,-6,-4,1,-6,1,x,x
SMILES,ADAM17 inh,PLC-beta3 inh,Tn7 DDE FP,DDE Tn6 FP inh,ADAM10 inh,PLC-gamma1 inh,ADAM10 confirm,ADAM17 ctr
O=C(CCN1CCN(c2ccccc2)CC1)NNC(=S)Nc1ccccc1Cl,15*,0,-5,-1,21*,3,1,1
Cc1ccccc1CS(=O)(=O)Cc1ccc(C(=O)Nc2cccc(C)c2C)o1,-1,5,0,7,10,1,x,x
CCN(c1ccc(OC)cc1)S(=O)(=O)N1CCCC(C(=O)NC(C)c2ccccc2)C1 (centres undefined),-2,0,7,4,70*,2,4,1
O=C(c1ccc(Cl)c(S(=O)(=O)N2CCCCCC2)c1)N1CCCC(C(F)(F)F)C1 (centres undefined),-2,3,-5,2,1,0,x,x
CCOC(=O)CC[C@@]1(C(=O)OCC)C[C@@H](CC(=O)N2CCOCC2)C(=O)N2CCCC=C21,1,1,-8,-3,1,0,x,x
C#Cc1ccc([C@H]2C=C(C(=O)NCc3ccccc3)O[C@@H](OCC)[C@@H]2CCCO)cc1,0,-7,-4,4,1,-3,x,x
COc1cccc(C(C)(O)c2nc(-c3ccc(C)c(C)c3)cs2)c1 (centres undefined),8,1,-9,-5,21*,-3,8,2
Cn1ccnc1C(=O)O[C@@H]1CCC[C@@]2(C(=O)N(Cc3ccccc3)c3ccccc32)[C@H]1NC(=O)CCc1ccccc1,3,3,-1,11,7,-3,x,x
O=C(CSc1nc2ccccc2[nH]1)Nc1ccc2c(c1)CCC2,-4,2,-2,-7,20*,2,2,0
CC(=O)Nc1ccc(S(=O)(=O)N[C@@H](C)C(=O)N2CCN(c3ccccn3)CC2)cc1,0,-1,-3,3,-4,6,x,x
Cc1ccc(Sc2ncccc2COC(=O)Nc2ccccc2)cc1,8,2,-3,-1,22*,2,6,3
COC(=O)C(CC(C)C)NC(=O)C(Cc1ccccc1)NC(=O)C1CCCN1C(=O)OC(C)(C)C (centres undefined),-4,1,-8,-4,-6,0,x,x
